SR-BI DiI inh: inhibitors of mouse SR-BI mediated HDL lipid uptake; Q61009; inhibition, % at 12.5 µM; ldlA[mSR-BI] CHO cells, DiI-HDL uptake fluorescence, 3 h; hit rate 0.96% among 320,000;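 active means mean replicate inhibition of at least 70% and a set share of replicates each scoring 70 or more; inconclusive means meets just one of the two criteria; inactive means fails both criteria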;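 further: 0% = median of neutral control wells and 100% = median of positive control wells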
Target sequence (Q61009 whole entry, looked up): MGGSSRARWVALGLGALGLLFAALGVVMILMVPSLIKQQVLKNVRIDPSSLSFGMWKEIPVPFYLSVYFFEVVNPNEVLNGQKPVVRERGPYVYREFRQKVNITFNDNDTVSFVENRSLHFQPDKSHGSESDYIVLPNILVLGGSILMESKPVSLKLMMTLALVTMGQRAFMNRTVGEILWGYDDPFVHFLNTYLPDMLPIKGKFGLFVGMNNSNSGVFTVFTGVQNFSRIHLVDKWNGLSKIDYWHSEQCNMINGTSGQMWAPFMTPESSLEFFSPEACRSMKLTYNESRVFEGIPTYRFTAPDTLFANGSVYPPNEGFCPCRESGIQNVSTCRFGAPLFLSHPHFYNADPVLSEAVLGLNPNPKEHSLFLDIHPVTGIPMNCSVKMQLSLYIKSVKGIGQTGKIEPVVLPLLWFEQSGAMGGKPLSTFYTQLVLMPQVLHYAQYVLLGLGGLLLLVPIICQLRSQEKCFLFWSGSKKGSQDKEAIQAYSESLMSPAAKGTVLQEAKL
SR-BI uptake up: activators of SR-BI mediated HDL lipid uptake; CHO ldlA[mSR-BI] cells, DiI-HDL uptake fluorescence, 3 h; 100 = double the neutral-control signal; activation, % at 12.5 µM; hit rate 0.096% among 320,000; AID 504775;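 active means mean replicate activation of at least 60% and every replicate at or above 60%; inconclusive means mean or all-replicate condition met, but not both; inactive means mean below 60% and not all replicates reaching 60%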;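 further: 0% = median plate neutral-control signal and 100% = twice that signal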
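Test system: SR-BI-overexpressing, LDLR-lacking CHO cells; Also added: labelled HDL, 10 µg/mL; Measured by: bottom-read cell fluorescence after medium removal, ex 550/em 595 nm; Timing: 3 h uptake period with compound, 37 °C; Buffer or medium: F12, 0.5% BSA, 25 mM HEPES; Doses: single compound concentration, delivered by pin transfer.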
C2C12 statin: suppression of simvastatin myotoxicity; C2C12 myotubes + simvastatin, ATP luminescence, 48 h; scaled: DMSO 0, geranylgeraniol control 100; rescue of ATP level, % at 7.49 µM; hit rate 0.78% among 330,000;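 active means mean ATP rescue above about 67%, or every replicate alone reaching that limit, limit read from the data, passing the limit was not always enough; inconclusive means no clear call, values can overlap the other calls; inactive means mean under the limit and some replicate under it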;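 further: myotubes were challenged with 10 µM simvastatin during compound exposure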
Vif imaging: inhibitors of HIV Vif; HEK293T cells, Vif self-association by quenched fluorescence, imaging, 24 h; inhibition, % at 7.49 µM; hit rate 0.35% among 340,000; in the data active means inhibition above about 50%, passing the limit was not always enough; inconclusive means no clear call, values can overlap the other calls; inactive means below about 31%
Starred values were filed as active, the others as inactive; ? = inconclusive; nt = not tested or not shown. Most compounds without a hit are left out; they make up all but 1.7% or so of the library.

SMILES	SR-BI DiI inh	SR-BI uptake up	C2C12 statin	Vif imaging
Cc1cc(/C=N/NC(=O)c2ccccc2F)c(C)n1-c1ccccc1	13.3	-13.3	nt	-4.2
COc1ccc(C(=O)NCC(=O)N2CCC(C)CC2)cc1OC	-7.0	7.0	90.2*	6.0
COc1ccc(NC(=O)N(C)C[C@H]2Oc3c(NS(=O)(=O)c4cccs4)cccc3C(=O)N([C@@H](C)CO)C[C@H]2C)cc1	nt	nt	88.1*	nt
CN1[C@@H]2c3ccc(-c4ccc(F)cc4)c(=O)n3C[C@@H]2[C@@H](CO)[C@@H]1C(=O)NCCN1CCCCC1	nt	nt	-6.5	nt
COc1ccc(-c2cc(C(=O)Nc3c(Cl)cc(Cl)cc3Cl)c3ccccc3n2)cc1OC	47.2	-47.2	nt	2.0
CN1CCN(C(=O)c2cc3ccccc3oc2=O)CC1	35.3	-35.3	-9.7	nt
CCOc1ccc(NC(=O)CN(C)C(=O)c2ccc3c(c2)C(=O)N(CCC(C)C)C3=O)cc1OCC	78.4*	-78.4	nt	1.7
Cc1c(NC(=O)c2ccc(S(=O)(=O)N(C)C)cc2)cccc1-n1cnnn1	5.3	-5.3	8.3	11.0
N#CNC(=Nc1ccccc1)SCc1ccc(C(=O)O)cc1	-16.3	16.3	nt	0.4
O=[N+]([O-])c1cc(-c2nnc(Nc3ccccc3)c3ccccc23)ccc1N1CCOCC1	74.3*	-74.3	nt	nt
C[C@H](CO)N1C[C@H](C)[C@@H](CN(C)Cc2ccc3c(c2)OCO3)OCCCC[C@H](C)Oc2ccc(NC(=O)C3CCCCC3)cc2C1=O	nt	nt	4.8	nt
Cn1cnnc1SCC(=O)Nc1ccccc1	-19.8	19.8	5.5	1.3
CC1CN(C2CCN(S(=O)(=O)c3ccc(F)cc3)CC2)CC(C)O1 (configuration not stated)	-5.6	5.6	2.5	-11.8
COc1ccc(Nc2sc(C(=O)c3ccc(Cl)cc3)c(N)c2C(=O)Nc2ccccc2OC)cc1	92.7*	-92.7	nt	-15.1
O=C(Nc1ccc(S(=O)(=O)NC2=NCCCCC2)cc1)c1ccc([N+](=O)[O-])s1	16.7	-16.7	85.6*	-4.8
O=C(c1cccc(-c2nnc(-c3ccccc3)o2)c1)N1CCCCCC1	19.4	-19.4	7.8	-11.3
COc1cc(-c2nnc(-c3cccs3)o2)cc(OC)c1OC	41.8	-22.7	nt	10.5
C[C@H]1CN([C@@H](C)CO)C(=O)c2cc(C#CC3(O)CCCC3)cnc2O[C@H]1CN(C)C(=O)Cc1cccnc1	nt	nt	-1.9	nt
O=C(N/N=C/c1ccc(OC(F)F)cc1OC(F)F)c1cccc(S(=O)(=O)N2CCOCC2)c1	82.8*	-82.8	nt	-3.6
CCCNC(=O)C[C@@H]1CC[C@@H]2[C@@H](COc3ccc(NC(=O)CCC)cc3C(=O)N2C)O1	nt	nt	-18.4	nt
CCOC(=O)c1oc2cccc(O)c2c1C	-4.9	4.9	-16.4	-20.2
CCCCNC(=O)c1ccc(CS(=O)(=O)c2cccc(C(F)(F)F)c2)o1	2.9	-2.9	143.9*	10.1
O=C(NC1CC1)C1CCN(C2CCN(Cc3ccccc3C(F)(F)F)CC2)CC1	-0.5	0.5	82.7*	4.0
Cc1ccc(-c2c(C)cc3oc(=O)cc(-c4ccccc4)c3c2C)cc1	77.8*	-77.8	1.1	-2.5
C[C@H](O)C#Cc1ccc([C@@H]2[C@H](CO)N3CCCCN(C(=O)c4cccc(F)c4)C[C@@H]23)cc1	nt	nt	-19.7	nt
SMILES	SR-BI DiI inh	SR-BI uptake up	C2C12 statin	Vif imaging
COc1cc(-c2noc(-c3ccccc3C(=O)NCc3ccco3)n2)cc(OC)c1OC	28.3	-28.3	100.2*	-3.8
CCc1c(C)[nH]c2ccc(C)cc2c1=O	-8.2	8.2	-25.4	nt
N#CCSc1nnc(COc2cccc3ccccc23)n1-c1ccccc1	-40.7	40.7	nt	-13.8
O=C(CC1S/C(=N/N=C/c2cccs2)NC1=O)Nc1ccccc1F (configuration not stated)	80.3*	-80.3	nt	3.4
COc1ccc(CCNc2cc(C)nc3c(-c4ccccc4OC)cnn23)cc1OC	90.9*	-90.9	-4.4	-4.1
O=c1c2ccccc2nc(/C=C/c2ccc([N+](=O)[O-])cc2)n1CCCO	21.7	-21.7	nt	5.1
Cc1cc(N2CC(C(=O)O)CC2=O)ccc1Br (configuration not stated)	8.4	-8.4	75.6*	10.9
Nc1cc(Oc2cccnc2)cc([N+](=O)[O-])c1	-13.7	13.7	nt	-4.2
CC(C)NC(=O)N(C)C[C@H]1Oc2ccc(NC(=O)CCCN(C)C)cc2C(=O)N([C@H](C)CO)C[C@@H]1C	nt	nt	4.6	nt
CCCC#Cc1ccc2c(c1)O[C@@H](CN(C)Cc1cccnc1)[C@@H](C)CN([C@@H](C)CO)S2(=O)=O	nt	nt	31.5	nt

Source: PubChem BioAssay
